Values joined by “and” are separate entries in the source; they are usually repeats but may differ in a detail not shown here. Identical values can stand only once. Out of some 370,000 compounds screened, about 1,200 (0.32%) were called active. The sample as a whole holds a higher share of actives than the screen did. A number with no mark means an inactive call.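 Rule for the calls: active = inhibition above the mean of all tested compounds plus 3 SD, set per campaign (cut at about 25% in these data); inactive = the rest.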

Sequence of Tyrosyl-DNA phosphodiesterase 2 (Homo sapiens) (O95551 whole entry, looked up): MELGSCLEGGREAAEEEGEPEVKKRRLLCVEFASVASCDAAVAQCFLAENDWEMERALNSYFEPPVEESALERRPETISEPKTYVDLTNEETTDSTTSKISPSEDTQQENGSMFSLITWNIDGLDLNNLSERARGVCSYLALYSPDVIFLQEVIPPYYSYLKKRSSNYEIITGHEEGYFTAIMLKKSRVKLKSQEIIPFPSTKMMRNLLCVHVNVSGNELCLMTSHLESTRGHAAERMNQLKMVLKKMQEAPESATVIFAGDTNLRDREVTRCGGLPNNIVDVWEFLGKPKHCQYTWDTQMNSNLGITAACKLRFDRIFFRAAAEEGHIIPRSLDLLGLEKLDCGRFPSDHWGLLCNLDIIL

For the test, the target named is Tyrosyl-DNA phosphodiesterase 2 (Homo sapiens) (UniProt O95551). As to the kind of experiment: blockers of TDP2 phosphodiesterase activity – biochemical, epi absorbance, recombinant enzyme, primary screen (AID 720702).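 Note: 0% = DMSO with enzyme and 100% = buffer with substrate but no TDP2.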 The following applies: recombinant TDP2, T5PNP hydrolysis, p-nitrophenol absorbance 415 nm; at 12.8 µM; hits give high values. Put shortly:
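System: recombinant human TDP2 / Amount: 120 nM TDP2 per well / Also added: 5 mM T5PNP chromogenic substrate / Doses: 12.8 µM single point, 1% DMSO / Incubation: 2 h at 37 °C / Detection: p-Nitrophenol epi absorbance / Evaluation: % inhibition relative to enzyme-containing and enzyme-free wells / Repeats: singlicate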
Regarding `NS(=O)(=O)c1ccc(CCNC(=O)c2nc(CS(=O)(=O)c3ccc(Cl)cc3)no2)cc1`, the inhibition is -7.74%.

With `COc1ccccc1C1CC(=O)n2c(nc(-c3ccccc3)c2-c2ccccc2)S1` (centres undefined), the inhibition was -1.89%.

On to `Cc1c(C)c(C)c(S(=O)(=O)N2CCC3(CC2)OCCO3)c(C)c1C`, for which the inhibition was 5.93%.

Take `COc1cccc(NC(=O)[C@H](Cc2c[nH]c3ccccc23)NC(=O)[C@@H]2Cc3ccccc3CN2)c1`: the inhibition is -6.32%.

On to `O=C(NCc1ccccc1Cl)C(=O)NCC1CCCN1S(=O)(=O)c1cccs1` (centres undefined), for which the inhibition was 25.5% (active).

As for `COC(=O)c1cc(S(=O)(=O)N2CCN(C(=O)C3CCCO3)CC2)cn1C` (centres undefined), the inhibition is -2.33%.

On to `O=C(CN1CCN(c2cccc(Cl)c2)CC1)Nc1ccc(S(=O)(=O)N2CCOCC2)cc1`, for which the inhibition is -4.18%.

For `COC(=O)[C@H](C(C)C)N(CCCc1cn(Cc2ccccc2)nn1)S(=O)(=O)c1ccc(F)cc1Br`, the inhibition is -3.1%.

`N#C/C(C(=O)N1CCOCC1)=C1/SC(Cc2ccc(F)cc2)C(=O)N1c1ccccc1` (centres undefined): the inhibition is 2.43%.

Regarding `Nc1ccc2nn(-c3ccc(Cl)cc3)nc2c1`, the inhibition was 30.9% (active).

For `COC(=O)[C@@]12CCCCC3=C1N(CCC3)C(=O)[C@H]2CC(=O)NCc1cccc2ccccc12`, the inhibition is 15.1%.

Take `O=C(CN1C(=O)CSC1=O)N1CCCC(Nc2ccc(F)cc2)C1` (centres undefined): the inhibition is -8.75%.

As for `C/C(=N/O)c1ccc(N2C(=O)C3C4C=CC(C3C2=O)C2C3C(=O)N(c5ccc(/C(C)=N/O)cc5)C(=O)C3C42)cc1` (centres undefined), the inhibition was -7.03%.

On to `COc1ccccc1CN1CCN(Cc2cc(OC)c(OC)cc2OC)CC1`, for which the inhibition was 19%.

Regarding `Cc1nc2c(C(=O)NCc3cccs3)cnn2c(C)c1Cc1ccc(F)cc1`, the inhibition is 6.37%.

With `O=C(c1ccccc1)c1ccc(-c2ccccc2C(=O)NC2CCCCN(Cc3ccc(Cl)cc3)C2=O)cc1` (centres undefined), the inhibition was 15.2%.

For the molecule `COc1ccccc1C(=O)CSc1nnc(-c2ccccn2)n1-c1ccccc1`, the inhibition was -12.9%.

Take `Clc1ccc(-n2c(COc3ccccc3)nnc2SCc2nc3ccccc3[nH]2)cc1`: the inhibition was -3.9%.

Regarding `O=[N+]([O-])c1ccc(NS(=O)(=O)c2ccccc2)c(Cl)c1`, the inhibition was -17.4%.

On to `COc1ccccc1CN1CCN(C(c2ccccc2)c2ccccc2)CC1`, for which the inhibition is 25.9% (active).

As for `Cc1cc2nc3c(=O)[nH]c(=O)nc-3n(C[C@H](O)[C@H](O)[C@H](O)CO)c2cc1C`, the inhibition is 3.4%.

With `CC1=C(C(=O)N(C(C)C)C(C)C)CC(CC(=O)NCCCCc2ccccc2)C(=O)N1CCC1=CCCCC1` (centres undefined), the inhibition was -5.04%.

For `CCOC(=O)c1nc(N)sc1C(=O)OCC`, the inhibition is -14.1%.

For the molecule `Oc1ccc(N=Cc2sc3ccccc3c2Cl)cc1`, the inhibition was 28.4% (active).

With `C=CCn1c(P(C)(=O)O)nc2ccccc21`, the inhibition was 2.29% and 0.31%.

Take `COC(=O)C1CN(Cc2cn(Cc3ccc(F)cc3)nn2)CCS(=O)(=O)N1Cc1ccc(Cl)cc1` (centres undefined): the inhibition is -3.71%.

Consider `COC(=O)C1CN(CCc2ccccc2)CCS(=O)(=O)N1Cc1ccc(F)cc1` (centres undefined), for which the inhibition is -8.99%.

Take `CC(C)CCNC(=O)C1CCC(CNc2c(N3CCC(C)CC3)c(=O)c2=O)CC1` (centres undefined): the inhibition is -1.37%.

In the case of `CCOC(=O)N1CCC(c2cc(=O)n(-c3ccccc3)[nH]2)CC1`, the inhibition was 79.4% (active).

Turning to `C=CCn1c(N)c(C(=O)OCC(C)C)c2nc3ccccc3nc21`, the inhibition was 30.5% (active).

Regarding `C[C@H](C(=O)N(C)c1ccccc1)[C@@H](O)c1ccc2ccccc2c1`, the inhibition is 6.57%.

Take `CCOC(=O)C1CCN(C(=O)C(C)(C)NC(=O)Nc2ccccc2Cl)CC1`: the inhibition was 1.3%.

In the case of `O=C1C(Cl)=C(Oc2ccccc2)C(=O)c2ccccc21`, the inhibition is 3.22%.

As to `COc1cc(NC(=O)COC(=O)c2ccc([N+](=O)[O-])s2)cc(OC)c1OC`, the inhibition was 31.6% (active).

Regarding `COc1cccc(OC)c1CN(C)C(=O)c1cnccc1C(F)(F)F`, the inhibition is -13.4%.

On to `CCOC(=O)C1=C(C(=O)OCC)C2N(Cc3ccc(C#N)cc3)c3ccccc3[C@@]23C[C@@H](C(=O)OC)N(S(=O)(=O)c2ccc(F)cc2)C3=N1` (some centres undefined), for which the inhibition was 3.59%.

For the molecule `CCCc1c(C)nc2c(Br)cccc2c1Cl`, the inhibition was 3.31%.

Turning to `COc1ccc(C2Nc3ccccc3C(=O)N2Cc2cccs2)cc1COc1c(C)cccc1C` (centres undefined), the inhibition is -6.88%.

Regarding `CC(=O)N(C1=C(Cl)C(=O)c2ccccc2C1=O)c1ccc(C(=O)O)cc1`, the inhibition was 42.4% (active).

Turning to `O=C1CC[C@@]23CCCN2C(=O)CCC[C@H]3[C@H]1Cc1ccccc1`, the inhibition was -5.11%.

For the molecule `O=C(NC1=CC(=O)c2ccccc2C1=O)c1ccccc1`, the inhibition is 44.5% (active).

With `O=C(CSc1ccc(-c2ccccn2)nn1)Nc1ccccc1`, the inhibition was -4.03%.

As to `O=C(CSc1nnc2c(n1)[nH]c1ccccc12)NC1CCCCC1`, the inhibition is -1.87%.

For the molecule `COC(=O)c1ccc(C2C(Oc3ccccc3C)C(=O)N2CCc2ccc(OC)c(OC)c2)cc1` (centres undefined), the inhibition is -12.5%.

In the case of `CC(C)N1C(=O)C2C(C(=O)NC3CCCCC3)C3C=CC2(O3)C1C(=O)NC1CCCC1` (centres undefined), the inhibition is 3.15%.

Turning to `CCc1cc(=O)oc2cc(OCC(=O)N3CCCc4ccccc43)ccc12`, the inhibition is 6.19%.

Consider `Cc1cc(C)nc(NC(=S)N2CCN(c3ccc(C(F)(F)F)cn3)CC2)c1`, for which the inhibition is -1.93%.

As to `CCCNC(=O)CCn1cc(-c2ccc(OC)cc2)nc1CCN`, the inhibition is -1.08%.

Consider `CCCCNC(=O)C[C@@H]1C(=O)N(CCc2ccc(Cl)cc2)C2=CCCC[C@]21C(=O)OCC`, for which the inhibition is 8.61%.

On to `CCOC(=O)N1CCC(C(N)=O)CC1`, for which the inhibition is 4.66%.

Take `CC(C)C(C#CC1CC1)N(Cc1ccc2c(c1)OCO2)C(N)=NC(=O)/C=C/c1cccc(C(F)(F)F)c1` (centres undefined): the inhibition was 4.77%.

Consider `Cc1cc(C)c(OCCN2CC(C)OC(C)C2)c(Br)c1` (centres undefined), for which the inhibition is 30.7% (active).

With `CC1Cc2nc(SCC(=O)Nc3ccccc3F)n(C)c(=O)c2S1` (centres undefined), the inhibition is 9.78%.

`O=S(=O)(Cc1noc(-c2ccc(OC(F)(F)F)cc2)n1)c1ccc(F)cc1`: the inhibition was 1.13%.

As to `O=C(Cc1ccc(NC(=O)C2CCCN(C(=O)CCc3ccccc3)C2)cc1)Nc1ccc(C(=O)N2CCOCC2)cc1` (centres undefined), the inhibition is -19.6%.

Consider `Cc1nn2cc(-c3ccc(Cl)cc3)cnc2c1Br`, for which the inhibition is 4.6%.

In the case of `COc1cccc(NC(=O)C2C(c3ccccc3)C2(Cl)Cl)c1` (centres undefined), the inhibition was 0.37%.

On to `C=C(C)CNC(=O)c1ccc(OC2CCN(C(=O)COC)CC2)cc1`, for which the inhibition was -0.83%.

On to `CCCN(CCC)c1c([N+](=O)[O-])c(=O)oc2ccccc12`, for which the inhibition was 6.98%.

Consider `CC(C)(C)NC(=O)C(c1cccnc1)N(C(=O)c1cnco1)c1ccc(C(C)(C)C)cc1` (centres undefined), for which the inhibition was 6.07%.

With `Cc1ccc(S(=O)(=O)NNC(=S)NC(C)(C)C)cc1`, the inhibition was 0.38%.

Consider `CCOC(=O)c1c(C)[nH]c2c1-c1ccccc1C(=O)C2=O`, for which the inhibition is 55.1% (active).

In the case of `O=S(=O)(Nc1ccc(O)c2ccccc12)c1ccc(OC(F)(F)F)cc1`, the inhibition is 46.3% (active).

As to `O=C(NC1CCCCC1)N1CCc2[nH]c3ccccc3c2C1`, the inhibition is 56.5% (active).

On to `Nc1nc(O)c(CC(=O)O)s1`, for which the inhibition was 27.2% (active).

As for `Cc1ccc(NC(=O)Cc2nnc(SCC(=O)Nc3nncs3)n2C)cc1`, the inhibition is 9.72%.

As to `COC(=O)C1CN(CCc2ccccc2)CCS(=O)(=O)N1Cc1cccc(Cl)c1` (centres undefined), the inhibition was 6.91%.

Regarding `O=c1[nH][nH]c(C(F)(F)F)c1C=NCc1ccccc1Cl`, the inhibition was 4.32%.

`CCOC(=O)C1=C(C)c2ccccc2OC1C(=O)OCC` (centres undefined): the inhibition is -3.4%.

Regarding `NC(=O)c1ccsc1NC(=O)COC(=O)COc1ccc(C=O)cc1`, the inhibition is 2.52%.

For `COc1ccc(S[C@]2(C(=O)N(C)C)CC(=O)N(c3ccc(OC)cc3)[C@@H]2c2ccc(OC)cc2)cc1`, the inhibition is -13.2%.

As for `O=C(COC(=O)Cc1c[nH]c2ccccc12)NCCc1ccccc1`, the inhibition was 24.9% (active).

With `CC(C)(C)N(Cc1ccccc1)C(=O)COC(=O)CCc1c[nH]c2ccccc12`, the inhibition is -14.4%.

For `COc1ccc(-c2[nH][nH]c(=O)c2NC(=O)c2ccc([N+](=O)[O-])cc2)cc1`, the inhibition is 19.5%.

For `Cc1ccc(CCNC(=O)C2CCN(S(=O)(=O)N3CCCC3)CC2)cc1`, the inhibition is 3.54%.

As for `CC1=NN(c2ccc(Cl)c(C(=O)O)c2)C(=O)/C1=C/c1ccc(-c2ccccc2[N+](=O)[O-])o1`, the inhibition is 36.1% (active).

As to `CCOC(=O)c1ccc(Nc2cc3ccccc3c(=O)[nH]2)cc1`, the inhibition is 44.6% (active).

As for `C=CCn1c(SCc2ccc(Cl)c(Cl)c2)nnc1C(CO)NC(=O)c1ccc(OC)cc1` (centres undefined), the inhibition was -1.56%.

Consider `COc1ccc(C2CC=C(C(=O)O)C(c3ccccc3F)N2S(=O)(=O)c2ccc(C)cc2)cc1OC` (centres undefined), for which the inhibition was -4.62%.

In the case of `COC(=O)[C@]12C[C@H](CC(=O)NCCCN3CCCC3=O)C(=O)N(CCc3ccc(OC)c(OC)c3)C1=C[C@H](COCc1ccccc1)O[C@@H]2C`, the inhibition was 5.78%.

`CC1=C2C(=O)OC(c3ccoc3)C2(C)CCC1` (centres undefined): the inhibition is -14.5%.

In the case of `O=C(Nc1nccs1)C1CCN(S(=O)(=O)c2ccc(Cl)c(C(F)(F)F)c2)CC1`, the inhibition was 1.48%.

With `O=S(=O)(c1ccc2c(c1)OCCCO2)N1CCN(S(=O)(=O)c2c(F)cccc2F)CC1`, the inhibition was -13.6%.

Take `CCSC(C)CC1C/C(=N/O)c2c(C)noc2C1` (centres undefined): the inhibition is 4.33%.

In the case of `CC1CCCC(NC(=O)c2cc(-c3ccncc3)nc3ccccc23)C1C` (centres undefined), the inhibition is 68.1% (active).

For the molecule `C=CCN(C(=O)[C@@H](CCCC)[C@@H](O)c1ccc(Cl)cc1)c1ccccc1`, the inhibition was -12.4%.

As to `O=C(NCCC1=CCCCC1)C1CCN(S(=O)(=O)c2ccc(Cl)s2)CC1`, the inhibition was 6.48%.

Take `Cc1ccc(S(=O)(=O)/N=C2\C=C(NS(=O)(=O)c3ccc(C)cc3)C(=O)c3ccccc32)cc1`: the inhibition is 4.19%.

For the molecule `CC(C)Cn1c(N)c(C(=O)NCc2cccs2)c2nc3ccccc3nc21`, the inhibition was 62.4% (active).
